The source made the active and inactive calls.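 Rule for the calls: active = a clear concentration-dependent response in the calcium flux assay, with a fitted half-maximal potency; inactive = the rest.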
Molecular target: Muscarinic acetylcholine receptor M2 (Homo sapiens) (UniProt P08172)
Experiment: potentiation of ACh at human M2 – CHO Gqi5 cells, calcium fluorescence, counter-screen, dose response (AID 588746)
Settings: CHO hM2/Gqi5 calcium mobilization, Fluo-4 fluorescence
Outline: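 Assay system: CHO cells stably expressing human M2 receptor plus chimeric Gqi5 / Also added: ACh EC20 then ACh EC80 / Timing: compound 144 s before ACh EC20, EC80 86 s later, 37 °C / Signal: kinetic calcium fluorescence with Fluo-4 dye / Benchmarks: 1 mM ACh maximum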

Chain of Muscarinic acetylcholine receptor M2 (Homo sapiens) (P08172 whole entry, looked up): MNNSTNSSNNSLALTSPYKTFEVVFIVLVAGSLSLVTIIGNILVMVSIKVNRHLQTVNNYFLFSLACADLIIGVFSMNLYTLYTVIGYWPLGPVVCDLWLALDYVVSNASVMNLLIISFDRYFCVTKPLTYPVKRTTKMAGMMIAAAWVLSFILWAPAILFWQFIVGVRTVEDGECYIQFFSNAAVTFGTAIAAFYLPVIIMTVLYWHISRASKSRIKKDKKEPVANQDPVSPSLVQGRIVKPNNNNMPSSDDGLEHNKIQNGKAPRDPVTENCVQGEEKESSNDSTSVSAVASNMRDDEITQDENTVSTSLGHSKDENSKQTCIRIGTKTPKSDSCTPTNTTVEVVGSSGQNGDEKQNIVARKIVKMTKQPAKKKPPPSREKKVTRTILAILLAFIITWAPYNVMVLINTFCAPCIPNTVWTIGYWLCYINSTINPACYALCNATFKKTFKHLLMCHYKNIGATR

Cc1nc2sc(C(=O)NCc3nccs3)c(N)c2c(C)c1Cl
percent of ACh max response (at 30 µM (top of the series)): inactive

Cc1nc2sc(C(=O)NCc3ccncn3)c(N)c2c(C)c1Cl
percent of ACh max response (at 30 µM (top of the series)): inactive

Cc1nc2sc(C(=O)NCc3cccnc3)c(N)c2c(C)c1Cl
percent of ACh max response (at 45.3 µM (top of the series)): inactive

Cc1nc2sc(C(=O)NCc3ccncc3)c(N)c2c(C)c1Cl
percent of ACh max response (at 45.3 µM (top of the series)): inactive

Cc1nc2sc(C(=O)NCCc3ccncc3)c(N)c2c(C)c1Cl
percent of ACh max response (at 30 µM (top of the series)): inactive

Cc1nc2sc(C(=O)NC3CC3)c(N)c2c(C)c1Cl
EC50: 548 nM

Cc1nc2sc(C(=O)NCc3cccc(F)c3F)c(N)c2c(C)c1Cl
percent of ACh max response (at 30 µM (top of the series)): inactive

Cc1nc2sc(C(=O)NCc3ccccc3)c(N)c2c(C)c1Cl
percent of ACh max response (at 37.4 µM (top of the series)): inactive

Cc1nc2sc(C(=O)NCc3ccc4c(c3)OCO4)c(N)c2c(C)c1Cl
percent of ACh max response (at 36.8 µM (top of the series)): inactive

— PubChem BioAssay AID588746 (Vanderbilt Specialized Chemistry Center, 2011)
